From ChEMBL document CHEMBL1177669, “Synthesis and biological study of 3-(phenylsulfonyl)thieno[2,3-e][1,2,3]triazolo[1,5-a]pyrimidines as potent and selective serotonin 5-HT6 receptor antagonists” (Bioorg Med Chem, 2010) come the findings set out here.

Structures are written as SMILES. Some results are limits rather than exact numbers.

In the test the target is 5-hydroxytryptamine receptor 6 (Homo sapiens, UniProt P50406). In words: Antagonist activity at human recombinant 5HT6 receptor expressed in HEK293 cells assessed as inhibition of serotonin-induced cAMP production. It counts as functional, cell-based. In short, it runs like this: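 HEK293 cells stably expressing recombinant human 5-HT6R, stimulated with serotonin. cAMP from adenylyl cyclase measured by LANCE. Compounds screened at 5 and 10 μM. IC50 determined for compounds giving more than 50% inhibition of cAMP synthesis at 5 μM.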
5-hydroxytryptamine receptor 6, sequence (P50406 whole entry): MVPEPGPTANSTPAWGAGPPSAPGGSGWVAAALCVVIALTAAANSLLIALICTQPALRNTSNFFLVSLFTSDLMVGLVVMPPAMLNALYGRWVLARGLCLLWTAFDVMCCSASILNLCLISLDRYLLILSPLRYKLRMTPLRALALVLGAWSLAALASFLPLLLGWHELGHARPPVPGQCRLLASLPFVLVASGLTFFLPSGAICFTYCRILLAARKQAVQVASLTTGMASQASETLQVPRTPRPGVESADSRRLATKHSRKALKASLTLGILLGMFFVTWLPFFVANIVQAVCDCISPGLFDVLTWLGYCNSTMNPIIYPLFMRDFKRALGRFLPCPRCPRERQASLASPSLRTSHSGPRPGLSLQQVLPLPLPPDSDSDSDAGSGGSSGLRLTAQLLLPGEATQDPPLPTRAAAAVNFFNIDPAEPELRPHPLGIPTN

Take `CN(Cc1ccccc1)c1nc2c(S(=O)(=O)c3ccc(Br)cc3)nnn2c2ccsc12`: the IC50 (commonly the midpoint of a concentration-inhibition curve) amounted to 1950 nM.
In the case of `O=S(=O)(c1ccccc1)c1nnn2c1nc(NCc1ccc(F)cc1)c1sccc12`, the IC50 worked out at 690 nM.
As for `O=S(=O)(c1cccc(Cl)c1)c1nnn2c1nc(NC1CCCC1)c1sccc12`, the IC50 worked out at 170 nM.
Consider `Cc1cccc(Nc2nc3c(S(=O)(=O)c4ccc(C(C)C)cc4)nnn3c3ccsc23)c1`, for which the 50% inhibitory concentration (IC50) amounted to 590 nM.
With `O=S(=O)(c1ccccc1)c1nnn2c1nc(Nc1ccc(F)cc1)c1sccc12` the figure was 600 nM.
Under `Cc1ccc(C)c(S(=O)(=O)c2nnn3c2nc(NCC2CCCO2)c2sccc23)c1` (stereo not drawn) stands 890 nM.
Under `Cc1ccc(S(=O)(=O)c2nnn3c2nc(NC2CCCC2)c2sccc23)cc1` stands 2030 nM.
Take `Cc1ccc(S(=O)(=O)c2nnn3c2nc(Nc2cccc(F)c2)c2sccc23)cc1`: the IC50 came out at 3810 nM.
`Cc1ccc(C)c(S(=O)(=O)c2nnn3c2nc(NC(C)c2ccccc2)c2sccc23)c1` (stereo not drawn): the IC50 was found to be 170 nM.
Under `CC1CCN(c2nc3c(S(=O)(=O)c4cccc(Cl)c4)nnn3c3ccsc23)CC1` stands 1120 nM.
On to `O=S(=O)(c1ccc(Cl)cc1)c1nnn2c1nc(NCC1CCCO1)c1sccc12` (stereo not drawn), for which the IC50 was determined as 480 nM.
Under `CC(C)CCNc1nc2c(S(=O)(=O)c3cccc(Cl)c3)nnn2c2ccsc12` stands 68 nM.
For `O=S(=O)(c1ccccc1)c1nnn2c1nc(Nc1nc3ccccc3s1)c1sccc12`, the IC50 is greater than 5000 nM.
On to `CC(Nc1nc2c(S(=O)(=O)c3cccc(Cl)c3)nnn2c2ccsc12)c1ccccc1` (stereo not drawn), for which the IC50 is 150 nM.
For the compound `COCCNc1nc2c(S(=O)(=O)c3ccc(C)c(C)c3)nnn2c2ccsc12`, the IC50 turned out to be 1570 nM.
As for `O=S(=O)(c1cccc(Cl)c1)c1nnn2c1nc(N1CCCCCC1)c1sccc12`, the IC50 is 1540 nM.
With `Nc1nc2c(S(=O)(=O)c3cccc(Cl)c3)nnn2c2ccsc12` the figure was 690 nM; with `CN(C)CCN(C)c1nc2c(S(=O)(=O)c3cccc(Cl)c3)nnn2c2ccsc12` [listing 1 of 2 here], 780 nM; with `Cc1ccc(C)c(S(=O)(=O)c2nnn3c2nc(NCCc2ccccc2)c2sccc23)c1`, 670 nM.
With `CCc1cccc(Nc2nc3c(S(=O)(=O)c4ccc(C)cc4)nnn3c3ccsc23)c1` the figure was 1380 nM; with `Cc1ccc(S(=O)(=O)c2nnn3c2nc(NCc2cccs2)c2sccc23)cc1`, 220 nM.
Turning to `Cc1ccc(S(=O)(=O)c2nnn3c2nc(NC(C)c2ccccc2)c2sccc23)cc1` (stereo not drawn), the IC50 amounted to 180 nM.
Regarding `CN(C)CCN(C)c1nc2c(S(=O)(=O)c3cccc(Cl)c3)nnn2c2ccsc12` [listing 2 of 2 here], the IC50 was determined as 580 nM.
As for `Cc1ccc(S(=O)(=O)c2nnn3c2nc(NC(C)Cc2ccccc2)c2sccc23)cc1C` (stereo not drawn), the IC50 amounted to 680 nM.
Take `O=S(=O)(c1ccccc1)c1nnn2c1nc(NCc1ccccc1)c1sccc12`: the half-maximal inhibitory concentration (IC50) was found to be 59 nM.
Consider `O=S(=O)(c1cccc(Cl)c1)c1nnn2c1nc(NC1CCCCC1)c1sccc12`, for which the 50% inhibitory concentration (IC50) was determined as 69 nM.
Under `O=S(=O)(c1cccc(Cl)c1)c1nnn2c1nc(NCC1CCCO1)c1sccc12` (stereo not drawn) stands 29 nM; under `COCCNc1nc2c(S(=O)(=O)c3ccc(C)cc3)nnn2c2ccsc12`, 1490 nM; under `Cc1ccc(S(=O)(=O)c2nnn3c2nc(NCc2ccc4c(c2)OCO4)c2sccc23)cc1`, 1250 nM.
Turning to `O=S(=O)(c1cccc(Cl)c1)c1nnn2c1nc(Nc1cccc(C(F)(F)F)c1)c1sccc12`, the IC50 stood at 1070 nM.
Regarding `CC1CCCN(c2nc3c(S(=O)(=O)c4cccc(Cl)c4)nnn3c3ccsc23)C1` (stereo not drawn), the IC50 came out at 2000 nM.
Regarding `O=S(=O)(c1ccccc1)c1nnn2c1nc(NCc1ccc(Cl)cc1)c1sccc12`, the IC50 amounted to 1170 nM.
For `O=S(=O)(c1cccc(Cl)c1)c1nnn2c1nc(NCc1ccco1)c1sccc12`, the IC50 is 190 nM.
For the compound `Cc1ccc(S(=O)(=O)c2nnn3c2nc(NC(C)C)c2sccc23)cc1C`, the IC50 amounted to 750 nM.
In the case of `COCCNc1nc2c(S(=O)(=O)c3ccc(C(C)C)cc3)nnn2c2ccsc12`, the IC50 is greater than 5000 nM.
With `COCCCNc1nc2c(S(=O)(=O)c3ccccc3)nnn2c2ccsc12` the figure was 260 nM; with `COc1ccccc1Nc1nc2c(S(=O)(=O)c3ccc(Cl)cc3)nnn2c2ccsc12`, 1150 nM.
Under `COCCNc1nc2c(S(=O)(=O)c3cc(C)ccc3C)nnn2c2ccsc12` stands 860 nM; under `CCN(CC)c1nc2c(S(=O)(=O)c3cccc(Cl)c3)nnn2c2ccsc12`, 1220 nM; under `Cc1ccc(S(=O)(=O)c2nnn3c2nc(NCc2ccccc2)c2sccc23)cc1`, 260 nM.
With `Cc1cc(Cl)cc(Nc2nc3c(S(=O)(=O)c4ccc(C)c(C)c4)nnn3c3ccsc23)c1` the figure was 2260 nM; with `Cc1ccc(S(=O)(=O)c2nnn3c2nc(NCc2ccccc2Cl)c2sccc23)cc1C`, 600 nM; with `CC(C)c1ccc(S(=O)(=O)c2nnn3c2nc(NCc2ccccc2Cl)c2sccc23)cc1`, 1830 nM.
Regarding `CCN(Cc1ccccc1)c1nc2c(S(=O)(=O)c3cc(C)ccc3C)nnn2c2ccsc12`, the IC50 stood at 1100 nM.
With `CCc1ccc(S(=O)(=O)c2nnn3c2nc(NCCCOC)c2sccc23)cc1` the figure was greater than 5000 nM.
Under `Cc1cccc(Nc2nc3c(S(=O)(=O)c4ccc(C(C)C)cc4)nnn3c3ccsc23)c1C` stands 1000 nM; under `Cc1ccc(C)c(Nc2nc3c(S(=O)(=O)c4ccc(Br)cc4)nnn3c3ccsc23)c1`, 2010 nM; under `NC(=O)C1CCN(c2nc3c(S(=O)(=O)c4ccccc4)nnn3c3ccsc23)CC1`, 1990 nM.
As to `CCc1ccc(S(=O)(=O)c2nnn3c2nc(NC(C)C)c2sccc23)cc1`, the IC50 was determined as 1600 nM.
On to `CCN(Cc1ccccc1)c1nc2c(S(=O)(=O)c3ccc(Cl)cc3)nnn2c2ccsc12`, for which the IC50 was found to be 570 nM.
Under `Cc1ccc(C)c(S(=O)(=O)c2nnn3c2nc(N2CCCCC2)c2sccc23)c1` stands 1520 nM; under `Cc1ccc(S(=O)(=O)c2nnn3c2nc(NCc2ccc(F)cc2)c2sccc23)cc1`, 740 nM; under `CC(Nc1nc2c(S(=O)(=O)c3ccc(Cl)cc3)nnn2c2ccsc12)c1ccccc1` (stereo not drawn), 280 nM.
With `O=S(=O)(c1ccccc1)c1nnn2c1nc(NC1CCCCCC1)c1sccc12` the figure was 170 nM; with `CCc1ccc(S(=O)(=O)c2nnn3c2nc(NCCc2ccccc2)c2sccc23)cc1`, 1050 nM; with `CC(C)CCNc1nc2c(S(=O)(=O)c3ccc(C(C)C)cc3)nnn2c2ccsc12`, greater than 5000 nM.
With `CC1CCCN(c2nc3c(S(=O)(=O)c4ccccc4)nnn3c3ccsc23)C1` (stereo not drawn) the figure was 2030 nM; with `O=S(=O)(c1ccccc1)c1nnn2c1nc(Nc1ccccc1)c1sccc12`, 5000 nM; with `CCCCNc1nc2c(S(=O)(=O)c3ccc(C(C)C)cc3)nnn2c2ccsc12`, greater than 5000 nM.
Turning to `Nc1nc2c(S(=O)(=O)c3ccc(Br)cc3)nnn2c2ccsc12`, the IC50 was determined as 610 nM.
Consider `Cc1ccc(S(=O)(=O)c2nnn3c2nc(NCc2ccco2)c2sccc23)cc1C`, for which the IC50 amounted to 770 nM.
With `Cc1ccc(S(=O)(=O)c2nnn3c2nc(Nc2cccc(C)c2)c2sccc23)cc1` the figure was 5220 nM.
On to `O=S(=O)(c1ccccc1)c1nnn2c1nc(Nc1cccc(C(F)(F)F)c1)c1sccc12`, for which the IC50 came out at 820 nM.
Under `COc1cccc(CNc2nc3c(S(=O)(=O)c4ccc(C)cc4)nnn3c3ccsc23)c1` stands 2210 nM; under `CCc1ccc(S(=O)(=O)c2nnn3c2nc(NCCC(C)C)c2sccc23)cc1`, greater than 5000 nM.
With `Cc1ccc(S(=O)(=O)c2nnn3c2nc(NC2CCCCC2)c2sccc23)cc1` the figure was 730 nM; with `CC(Cc1ccccc1)Nc1nc2c(S(=O)(=O)c3ccccc3)nnn2c2ccsc12` (stereo not drawn), 1080 nM; with `Cc1ccc(C)c(S(=O)(=O)c2nnn3c2nc(NCc2cccs2)c2sccc23)c1`, 710 nM.
Regarding `O=S(=O)(c1cccc(Cl)c1)c1nnn2c1nc(Nc1ccc(F)cc1)c1sccc12`, the IC50 is 2500 nM.
With `Cc1ccc(S(=O)(=O)c2nnn3c2nc(NCC2CCCO2)c2sccc23)cc1` (stereo not drawn) the figure was 250 nM.
Under `Cc1ccc(Nc2nc3c(S(=O)(=O)c4ccc(Br)cc4)nnn3c3ccsc23)cc1C` stands 1350 nM; under `O=S(=O)(c1ccc(Br)cc1)c1nnn2c1nc(NCC1CCCO1)c1sccc12` (stereo not drawn), 1620 nM; under `Cc1ccc(Nc2nc3c(S(=O)(=O)c4cccc(Cl)c4)nnn3c3ccsc23)cc1`, 1210 nM.
Under `Cc1ccc(S(=O)(=O)c2nnn3c2nc(NCc2ccco2)c2sccc23)cc1` stands 500 nM.
As to `Cc1ccc(C)c(S(=O)(=O)c2nnn3c2nc(NC2CCCC2)c2sccc23)c1`, the IC50 was 590 nM.
Under `Cc1ccc(S(=O)(=O)c2nnn3c2nc(Nc2cccc(C)c2C)c2sccc23)cc1` stands 590 nM; under `Cc1ccc(S(=O)(=O)c2nnn3c2nc(NC2CCCCCC2)c2sccc23)cc1C`, 350 nM.
With `CC(Nc1nc2c(S(=O)(=O)c3ccccc3)nnn2c2ccsc12)c1ccccc1` (stereo not drawn) the figure was 37 nM; with `Cc1cccc(Nc2nc3c(S(=O)(=O)c4ccc(Cl)cc4)nnn3c3ccsc23)c1C`, 800 nM; with `O=S(=O)(c1cccc(Cl)c1)c1nnn2c1nc(NC1CCCCCC1)c1sccc12`, 140 nM.
With `Cc1ccc(Nc2nc3c(S(=O)(=O)c4ccc(C(C)C)cc4)nnn3c3ccsc23)cc1C` the figure was 1110 nM; with `CN(Cc1ccccc1)c1nc2c(S(=O)(=O)c3ccc(Cl)cc3)nnn2c2ccsc12`, 1190 nM; with `COCCCNc1nc2c(S(=O)(=O)c3cc(C)ccc3C)nnn2c2ccsc12`, 1290 nM.
As to `CC(C)Nc1nc2c(S(=O)(=O)c3cccc(Cl)c3)nnn2c2ccsc12`, the IC50 amounted to 470 nM.
With `CCN(Cc1ccccc1)c1nc2c(S(=O)(=O)c3ccc(C)cc3)nnn2c2ccsc12` the figure was 300 nM; with `O=S(=O)(c1ccc(Cl)cc1)c1nnn2c1nc(NCc1ccco1)c1sccc12`, 410 nM.
Consider `COCCNc1nc2c(S(=O)(=O)c3ccc(Cl)cc3)nnn2c2ccsc12`, for which the IC50 worked out at 2170 nM.
With `CCc1ccc(S(=O)(=O)c2nnn3c2nc(Nc2cccc(C)c2)c2sccc23)cc1` the figure was 1750 nM.
